# Key:
# Assay type in all cases: functional
# 786-0 [1] = test: Growth inhibition of human 786-0 cells assessed as cell growth at 10^-6 M after 48 hrs by sulforhodamine B assay; settings: 786-0, 48 h, read-out: Activity
# Summary of the method: (§1)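 Five-dose NCI-60 run (0.01, 0.1, 1, 10 and 100 µM, as 10-fold dilutions from a DMSO stock made at 400× the top final level). Cells were grown in RPMI 1640 with 5% FBS and 2 mM glutamine and plated for 24 h. They were then exposed for 48 h at 37 °C and 5% CO2. TCA fixation was followed by SRB staining with A515 read-out. Percent growth was taken relative to time-zero and control plates.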
# SK-OV-3 [2] = test: Growth inhibition of human SKOV3 cells assessed as cell growth at 10^-8 M after 48 hrs by sulforhodamine B assay; settings: SK-OV-3, 48 h, read-out: Activity
# OVCAR-8 [3] = test: Growth inhibition of human OVCAR8 cells assessed as cell growth at 10^-7 M after 48 hrs by sulforhodamine B assay; settings: OVCAR-8, 48 h, read-out: Activity
# U-251 = test: Growth inhibition of human U251 cells assessed as cell growth at 10^-5 M after 48 hrs by sulforhodamine B assay; settings: U-251, 48 h, read-out: Activity
# RXF 393 = test: Growth inhibition of human RXF393 cells after 48 hrs by sulforhodamine B assay; settings: RXF 393, 48 h; for CC50: read-out: LC50 (the source's name)
# Summary of the method: (§2)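 Adherent cells in RPMI 1640 with 5% FBS and 2 mM L-glutamine were plated at 5000–40,000 cells/well and grown 24 h. Five concentrations (0.01–100 µM, DMSO stock) were added for 48 h at 37 °C. Cells were fixed with cold TCA (10% final) and stained with SRB, read at 515 nm. GI50 came from log concentration–growth curves against time-zero and control plates.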
# KM12 = test: Growth inhibition of human KM12 cells assessed as cell growth at 10^-4 M after 48 hrs by sulforhodamine B assay; settings: KM12, 48 h, read-out: Activity
# [4] = Growth inhibition of human EKVX cells assessed as cell growth at 10^-5 M after 48 hrs by sulforhodamine B assay; settings: read-out: Activity
# Summary of the method: (§3)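 Five-dose screen at NCI. Cells in RPMI 1640 with 5% FBS and 2 mM L-glutamine, seeded at 5000–40,000 cells/well and grown 24 h at 37 °C, 5% CO2 before dosing, with time-zero plates TCA-fixed. Drug diluted from DMSO stock to 0.01, 0.1, 1, 10 and 100 µM final, 48 h. Cells fixed with cold TCA (10% final), stained with 0.4% SRB and read at 515 nm. Percent growth from Tz, control and test absorbances; GI50, TGI and LC50 from dose-response curves.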
# UO-31 [5] = test: Growth inhibition of human UO31 cells assessed as cell growth at 10^-6 M after 48 hrs by sulforhodamine B assay; settings: UO-31, 48 h, read-out: Activity
# NCI-H460 [6] = test: Growth inhibition of human NCI-H460 cells assessed as cell growth at 10^-4 M after 48 hrs by sulforhodamine B assay; settings: NCI-H460, 48 h, read-out: Activity
# HOP-62 = test: Growth inhibition of human HOP62 cells assessed as cell growth at 10^-8 M after 48 hrs by sulforhodamine B assay; settings: HOP-62, 48 h, read-out: Activity; summary of the method: as §3
# SNB-19 = test: Growth inhibition of human SNB19 cells assessed as cell growth at 10^-7 M after 48 hrs by sulforhodamine B assay; settings: SNB-19, 48 h, read-out: Activity
# HOP-92 = test: Growth inhibition of human HOP92 cells assessed as cell growth at 10^-5 M after 48 hrs by sulforhodamine B assay; settings: HOP-92, 48 h, read-out: Activity; summary of the method: as §3
# MDA-MB-231 = test: Growth inhibition of human MDA-MB-231 cells assessed as cell growth at 10^-8 M after 48 hrs by sulforhodamine B assay; settings: MDA-MB-231, 48 h, read-out: Activity
# OVCAR-8 [7] = test: Growth inhibition of human OVCAR8 cells after 48 hrs by sulforhodamine B assay; settings: OVCAR-8, 48 h; for CC50: read-out: LC50 (the source's name)
# Summary of the method: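 Five-dose NCI 60 screen at 0.01, 0.1, 1, 10 and 100 µM, 48 h exposure after 24 h preincubation, in RPMI 1640 with 5% FBS and 2 mM glutamine. Fixed with TCA (10% final for adherent cells, 16% for suspension cells), stained with SRB, A515 read. Percent growth uses time-zero (Tz), control and treated plates. GI50, TGI and LC50 are read from the dose-response curves.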
# UO-31 [8] = test: Growth inhibition of human UO31 cells assessed as cell growth at 10^-5 M after 48 hrs by sulforhodamine B assay; settings: UO-31, 48 h, read-out: Activity
# NCI-H460 [9] = test: Growth inhibition of human NCI-H460 cells assessed as cell growth at 10^-8 M after 48 hrs by sulforhodamine B assay; settings: NCI-H460, 48 h, read-out: Activity
# NCI-H23 = test: Growth inhibition of human NCI-H23 cells assessed as cell growth at 10^-6 M after 48 hrs by sulforhodamine B assay; settings: NCI-H23, 48 h, read-out: Activity
# 786-0 [10] = test: Growth inhibition of human 786-0 cells assessed as cell growth at 10^-4 M after 48 hrs by sulforhodamine B assay; settings: 786-0, 48 h, read-out: Activity; summary of the method: as §1
# NCI-H460 [11] = test: Growth inhibition of human NCI-H460 cells assessed as cell growth at 10^-7 M after 48 hrs by sulforhodamine B assay; settings: NCI-H460, 48 h, read-out: Activity
# SF-268 = test: Growth inhibition of human SF268 cells after 48 hrs by sulforhodamine B assay; settings: SF-268, 48 h; for CC50: read-out: LC50 (the source's name); summary of the method: as §2
# UACC-62 = test: Growth inhibition of human UACC62 cells assessed as cell growth at 10^-7 M after 48 hrs by sulforhodamine B assay; settings: UACC-62, 48 h, read-out: Activity
# MDA-MB-435 = test: Growth inhibition of human MDA-MB-435 cells assessed as cell growth at 10^-8 M after 48 hrs by sulforhodamine B assay; settings: MDA-MB-435, 48 h, read-out: Activity
# UO-31 [12] = test: Growth inhibition of human UO31 cells assessed as cell growth at 10^-8 M after 48 hrs by sulforhodamine B assay; settings: UO-31, 48 h, read-out: Activity
# 786-0 [13] = test: Growth inhibition of human 786-0 cells assessed as cell growth at 10^-7 M after 48 hrs by sulforhodamine B assay; settings: 786-0, 48 h, read-out: Activity; summary of the method: as §1
# HCT-116 = test: Growth inhibition of human HCT116 cells assessed as cell growth at 10^-4 M after 48 hrs by sulforhodamine B assay; settings: HCT-116, 48 h, read-out: Activity; summary of the method: as §3
# [14] = Growth inhibition of human NCI-ADR-RES cells assessed as cell growth at 10^-5 M after 48 hrs by sulforhodamine B assay; settings: read-out: Activity
# PC-3 = test: Growth inhibition of human PC3 cells assessed as cell growth at 10^-4 M after 48 hrs by sulforhodamine B assay; settings: PC-3, 48 h, read-out: Activity
# OVCAR-3 = test: Growth inhibition of human OVCAR3 cells after 48 hrs by sulforhodamine B assay; settings: OVCAR-3, 48 h; for CC50: read-out: LC50 (the source's name); summary of the method: as §2
# SK-OV-3 [15] = test: Growth inhibition of human SKOV3 cells assessed as cell growth at 10^-6 M after 48 hrs by sulforhodamine B assay; settings: SK-OV-3, 48 h, read-out: Activity
structure (smiles),measurement,setting,value
O=S(=O)(Nc1ccc(Cl)cc1)c1ccc2nc(-c3ccccc3)c(-c3ccccc3)nc2c1,growth at 1 µM,786-0 [1],93%
same,growth at 0.01 µM,SK-OV-3 [2],95%
same,growth at 0.1 µM,OVCAR-8 [3],101%
same,growth at 10 µM,U-251,-5%
same,CC50,RXF 393,> 100 µM
same,growth at 100 µM,KM12,71%
same,growth at 10 µM,[4],-7%
same,growth at 1 µM,UO-31 [5],90%
same,growth at 100 µM,NCI-H460 [6],68%
same,growth at 0.01 µM,HOP-62,96%
same,growth at 0.1 µM,SNB-19,96%
same,growth at 10 µM,HOP-92,-13%
same,growth at 0.01 µM,MDA-MB-231,99%
same,TGI,OVCAR-8 [7],> 100 µM
same,CC50,OVCAR-8 [7],> 100 µM
same,growth at 10 µM,UO-31 [8],6%
same,growth at 0.01 µM,NCI-H460 [9],101%
same,growth at 1 µM,NCI-H23,85%
same,growth at 100 µM,786-0 [10],75%
same,growth at 0.1 µM,NCI-H460 [11],105%
same,TGI,SF-268,> 100 µM
same,CC50,SF-268,> 100 µM
same,growth at 0.1 µM,UACC-62,87%
same,growth at 0.01 µM,MDA-MB-435,97%
same,growth at 0.01 µM,UO-31 [12],87%
same,growth at 0.1 µM,786-0 [13],88%
same,growth at 100 µM,HCT-116,52%
same,growth at 10 µM,[14],14%
same,growth at 100 µM,PC-3,42%
same,CC50,OVCAR-3,> 100 µM
same,growth at 1 µM,SK-OV-3 [15],105%
O=S(=O)(Nc1ccccn1)c1ccc2nc(-c3ccccc3)c(-c3ccccc3)nc2c1,growth at 1 µM,786-0 [1],96%
same,growth at 0.01 µM,SK-OV-3 [2],97%
same,growth at 0.1 µM,OVCAR-8 [3],97%
same,growth at 10 µM,U-251,2%
same,GI50,RXF 393,2.14 µM
same,CC50,RXF 393,> 100 µM
same,growth at 100 µM,KM12,53%
same,growth at 10 µM,[4],-2%
same,growth at 1 µM,UO-31 [5],85%
same,growth at 100 µM,NCI-H460 [6],65%
same,growth at 0.01 µM,HOP-62,96%
same,growth at 0.1 µM,SNB-19,93%
same,growth at 10 µM,HOP-92,-18%
same,growth at 0.01 µM,MDA-MB-231,110%
same,GI50,OVCAR-8 [7],2.6 µM
same,TGI,OVCAR-8 [7],> 100 µM
same,CC50,OVCAR-8 [7],> 100 µM
same,growth at 10 µM,UO-31 [8],-5%
same,growth at 0.01 µM,NCI-H460 [9],104%
same,growth at 1 µM,NCI-H23,79%
same,growth at 100 µM,786-0 [10],50%
same,growth at 0.1 µM,NCI-H460 [11],106%
same,TGI,SF-268,> 100 µM
same,CC50,SF-268,> 100 µM
same,growth at 0.1 µM,UACC-62,92%
same,growth at 0.01 µM,MDA-MB-435,99%
same,growth at 0.01 µM,UO-31 [12],88%
same,growth at 0.1 µM,786-0 [13],92%
same,growth at 100 µM,HCT-116,39%
same,growth at 10 µM,[14],-1%
same,growth at 100 µM,PC-3,23%
same,GI50,OVCAR-3,2.17 µM
same,CC50,OVCAR-3,> 100 µM
same,growth at 1 µM,SK-OV-3 [15],98%

# — ChEMBL document CHEMBL2407075, “Sulphonamido-quinoxalines: search for anticancer agent” (Eur J Med Chem, 2013)
